Data on 16 compounds can be found in ChEMBL document CHEMBL4049457, “Pentafluorosulfanyl-Substituted Benzopyran Analogues As New Cyclooxygenase-2 Inhibitors with Excellent Pharmacokinetics and Efficacy in Blocking Inflammation” (J Med Chem, 2017).

The target of data set [1] is T1, Prostaglandin G/H synthase 2 (Homo sapiens, UniProt P35354).
T1 sequence (P35354 whole entry): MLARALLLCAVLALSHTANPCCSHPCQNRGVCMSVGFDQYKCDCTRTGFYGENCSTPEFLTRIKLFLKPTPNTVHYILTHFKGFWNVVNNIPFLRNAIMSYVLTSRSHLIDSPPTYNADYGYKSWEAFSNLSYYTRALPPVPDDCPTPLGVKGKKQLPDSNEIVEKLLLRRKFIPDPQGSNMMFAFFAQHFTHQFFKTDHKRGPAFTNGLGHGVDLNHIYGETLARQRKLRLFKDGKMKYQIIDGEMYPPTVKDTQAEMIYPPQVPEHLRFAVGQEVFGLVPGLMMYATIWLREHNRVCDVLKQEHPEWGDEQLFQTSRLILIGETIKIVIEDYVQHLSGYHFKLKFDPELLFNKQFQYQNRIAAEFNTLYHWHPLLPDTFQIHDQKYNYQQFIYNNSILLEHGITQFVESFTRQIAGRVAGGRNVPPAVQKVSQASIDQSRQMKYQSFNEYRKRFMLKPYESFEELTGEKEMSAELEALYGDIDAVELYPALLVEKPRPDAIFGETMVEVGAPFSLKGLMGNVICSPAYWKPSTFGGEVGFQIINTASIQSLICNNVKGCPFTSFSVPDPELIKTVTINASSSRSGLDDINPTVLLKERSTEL
Description: Inhibition of recombinant human COX-2 preincubated for 15 mins followed by fluorometric substrate/heme addition for 15 mins subsequently incubated with arachidonic acid for 2 mins by fluorescence analysis.

In data set [2] the target is Prostaglandin G/H synthase 1 (Homo sapiens, UniProt P23219). Description: Inhibition of human COX-1 preincubated for 15 mins followed by fluorometric substrate/heme addition for 15 mins subsequently incubated with arachidonic acid for 2 mins by fluorescence analysis. It counts as ADME.
The nature of data set [3]: AUC (0 to infinity) in Sprague-Dawley rat at 5 mg/kg, iv by LC-MS/MS analysis. It is filed as ADME, organism-based. More on the design: dose 5 mg/kg, time infinity, route intravenous. Particulars: in vivo; call rule not given here.
Data set [4] is described as follows: Half-life in Sprague-Dawley rat at 5 mg/kg, po administered via gastric gavage by LC-MS/MS analysis. It is filed as ADME, organism-based. Particulars: in vivo.
Data set [5] in a line: Tmax in Sprague-Dawley rat at 5 mg/kg, iv by LC-MS/MS analysis. It counts as ADME, organism-based. The conditions noted are these: in vivo.
Data set [6] concerns Rattus norvegicus. In words: Antiarthritic activity in adjuvant-induced Lewis rat model of arthritis assessed as reduction in movement disorder administered via oral gavage once daily starting from day 15 to 25 post adjuvant injection measured post last dose. It is filed as functional. Particulars: 360 h. A digest of the protocol: (§1)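 Adjuvant arthritis in male Lewis rats (170–200 g): 1 mg heat-killed M. tuberculosis in 0.2 mL mineral oil into tail base; responders (left hind paw >0.375 mL above day 0 at day 14) randomized, n = 6/group. Oral gavage once daily in 0.5% methylcellulose at 0.1–10 mg/kg, days 15–24. Day 25: plethysmometer paw volume, limb scores 0–4 (total 0–16), movement 0–3; ED50 derived.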

Data set [7] relates to Rattus norvegicus. Description: Antiarthritic activity in adjuvant-induced Lewis rat model of arthritis assessed as reduction in arthritis score administered via oral gavage once daily starting from day 15 to 25 post adjuvant injection measured post last dose. It counts as functional. Particulars: 360 h. The essentials:
as §1

Data set [8] can be described thus: Oral bioavailability in Sprague-Dawley rat at 5 mg/kg administered via gastric gavage by LC-MS/MS analysis. It is filed as ADME, organism-based. Particulars: in vivo.
A short description of data set [9]: Cmax in Sprague-Dawley rat at 5 mg/kg, iv by LC-MS/MS analysis. Particulars: in vivo. It is filed as ADME, organism-based. On the set-up: dose 5 mg/kg, route intravenous.
Data set [10] concerns Rattus norvegicus. In words: Antiinociceptive activity in carrageenan induced Sprague-Dawley rat model of pain assessed as reversal of paw thermal hyperalgesia administered via po 0.5 hrs prior to carrageenan challenge measured 3 hrs post challenge. It is filed as functional. A digest of the protocol:
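Male SD rats (180–220 g), 0.2 mL 3% λ-carrageenan subcutaneously into right hind paw; oral dosing in 0.5% carboxymethyl cellulose at 1–100 mg/kg (n = 6) 0.5 h before.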

Data set [11] can be described thus: AUC (0 to infinity) in Sprague-Dawley rat at 5 mg/kg, po administered via gastric gavage by LC-MS/MS analysis. More on the design: dose 5 mg/kg, route oral, time infinity. Particulars: in vivo. It is filed as ADME, organism-based.
Data set [12] in a line: Half-life in Sprague-Dawley rat at 5 mg/kg, iv by LC-MS/MS analysis. It counts as ADME, organism-based. Particulars: in vivo.
The test system of data set [13] is Rattus norvegicus. Description: Antiarthritic activity in adjuvant-induced Lewis rat model of arthritis assessed as inhibition of arthritis score at 10 mg/kg administered via oral gavage every 5 days starting from day 15 to 25 post adjuvant injection measured post last dose. It counts as functional. The essentials: (§2)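 Lewis male rats (170–200 g) given 1 mg heat-killed M. tuberculosis in 0.2 mL mineral oil at tail base; rats with left hind paw volume increase >0.375 mL by day 14 selected. Compound dosed orally at 10 mg/kg every 5 days from day 15 (two doses). Scored day 25: paw volume, arthritis 0–16 (erythema/swelling), movement 0–3.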

Data set [14] concerns Rattus norvegicus. Description: Antiinflammatory activity in carrageenan induced Sprague-Dawley rat model of inflammation assessed as reduction in PGE2 levels in air pouch administered via po 1 hr prior to carrageenan challenge measured 3 hrs post challenge by ELISA. It is filed as functional. The essentials: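 Male SD rats; 20 mL sterile air injected subcutaneously in back. Oral dosing in 0.5% carboxymethyl cellulose at 0.03–10 mg/kg (n = 6), vehicle control; 1 h later 6 mL 1% carrageenan into pouch (one day after pouch formation).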

The test system of data set [15] is Rattus norvegicus. Description: Antiarthritic activity in adjuvant-induced Lewis rat model of arthritis assessed as inhibition of movement disorder score at 10 mg/kg administered via oral gavage every 5 days starting from day 15 to 25 post adjuvant injection measured post last dose. It counts as functional. A digest of the protocol:
as §2

Data set [16] can be described thus: (§3) Protein binding in human plasma at 10 uM after 5 hrs by rapid equilibrium dialysis. It counts as ADME, cell-free. The conditions noted are these: read-out: PPB (converted). The essentials:
(§4)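 Rapid equilibrium dialysis against human plasma for 5 h; drug in plasma and buffer chambers quantified by LC/MS; bound % = [1 − (buffer/plasma concentration)] × 100, n = 3.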

Data set [17] has as its system Rattus norvegicus. Description: Antiarthritic activity in adjuvant-induced Lewis rat model of arthritis assessed as inhibition of paw edema score at 10 mg/kg administered via oral gavage every 5 days starting from day 15 to 25 post adjuvant injection measured post last dose. It counts as functional. The essentials: as §2
Data set [18] concerns Rattus norvegicus. In words: Antiinflammatory activity in carrageenan induced Sprague-Dawley rat model of inflammation assessed as reduction in paw edema administered via po 0.5 hrs prior to carrageenan challenge measured 1 to 4 hrs post challenge by plethysmometer. It is filed as functional. The essentials:
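Male SD rats dosed orally in 0.5% carboxymethyl cellulose at 1, 3, 10, 30, 100 mg/kg (n = 6), vehicle control, 0.5 h before carrageenan into right hind paw. Paw volume by water-displacement plethysmometer before and after injection; percent inhibition from paw-volume increment versus controls; ED50 fitted.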

Data set [19] is described as follows: Cmax in Sprague-Dawley rat at 5 mg/kg, po administered via gastric gavage by LC-MS/MS analysis. It counts as ADME, organism-based. On the set-up: dose 5 mg/kg, route oral. Particulars: in vivo.
Data set [20] relates to Rattus norvegicus. Description: Antiarthritic activity in adjuvant-induced Lewis rat model of arthritis assessed as reduction in paw edema administered via oral gavage once daily starting from day 15 to 25 post adjuvant injection measured post last dose. Particulars: 360 h. It is filed as functional. A digest of the protocol:
as §1

Data set [21] has as its target Voltage-gated inwardly rectifying potassium channel KCNH2 (Homo sapiens, UniProt Q12809). Description: Binding affinity to human ERG up to 50 uM after 2 hrs by fluorescence polarization assay. The essentials:
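Fluorescence polarization tracer displacement kit: hERG membrane plus red tracer with compound or positive control, 2 h at room temperature, read with polarized excitation/emission filters; dofetilide-binding surrogate for hERG.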

The nature of data set [22]: Tmax in Sprague-Dawley rat at 5 mg/kg, po administered via gastric gavage by LC-MS/MS analysis. It counts as ADME, organism-based. Particulars: in vivo.
The next data set relates to Plasma. The description is as §3. The conditions noted are these: 5 h, 10 µM. It is filed as ADME, cell-free. A digest of the protocol: as §4

Voltage-gated inwardly rectifying potassium channel KCNH2, sequence (Q12809 whole entry): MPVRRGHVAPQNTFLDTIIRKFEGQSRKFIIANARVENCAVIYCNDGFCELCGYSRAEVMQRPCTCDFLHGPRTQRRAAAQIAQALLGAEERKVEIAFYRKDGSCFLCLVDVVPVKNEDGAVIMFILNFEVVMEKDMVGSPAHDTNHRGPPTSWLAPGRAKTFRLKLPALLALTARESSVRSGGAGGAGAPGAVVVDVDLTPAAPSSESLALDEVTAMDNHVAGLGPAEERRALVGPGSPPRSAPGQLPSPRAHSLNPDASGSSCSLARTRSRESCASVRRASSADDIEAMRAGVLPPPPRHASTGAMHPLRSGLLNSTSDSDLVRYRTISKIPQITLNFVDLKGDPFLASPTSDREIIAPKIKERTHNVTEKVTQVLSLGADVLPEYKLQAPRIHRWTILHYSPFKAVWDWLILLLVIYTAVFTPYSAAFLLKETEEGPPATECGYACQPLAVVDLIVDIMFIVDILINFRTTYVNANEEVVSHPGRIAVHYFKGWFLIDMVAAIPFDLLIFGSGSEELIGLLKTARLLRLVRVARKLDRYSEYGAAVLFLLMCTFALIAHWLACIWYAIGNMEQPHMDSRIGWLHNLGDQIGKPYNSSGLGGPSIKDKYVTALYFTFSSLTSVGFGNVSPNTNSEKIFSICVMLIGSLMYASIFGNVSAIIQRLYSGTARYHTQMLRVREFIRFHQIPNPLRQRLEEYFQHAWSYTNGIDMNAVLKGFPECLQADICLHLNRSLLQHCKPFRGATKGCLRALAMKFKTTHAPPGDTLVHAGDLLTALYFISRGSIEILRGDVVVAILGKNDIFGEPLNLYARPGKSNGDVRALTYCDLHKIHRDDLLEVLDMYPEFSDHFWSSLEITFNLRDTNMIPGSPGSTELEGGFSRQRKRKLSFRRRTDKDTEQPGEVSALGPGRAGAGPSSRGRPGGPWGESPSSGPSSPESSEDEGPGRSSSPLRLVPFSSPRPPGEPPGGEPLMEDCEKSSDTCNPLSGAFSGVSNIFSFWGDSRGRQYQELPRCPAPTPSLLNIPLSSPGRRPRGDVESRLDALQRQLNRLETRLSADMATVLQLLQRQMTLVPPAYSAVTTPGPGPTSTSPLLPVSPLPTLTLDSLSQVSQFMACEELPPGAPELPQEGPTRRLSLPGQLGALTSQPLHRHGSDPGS
Prostaglandin G/H synthase 1, sequence (P23219 whole entry): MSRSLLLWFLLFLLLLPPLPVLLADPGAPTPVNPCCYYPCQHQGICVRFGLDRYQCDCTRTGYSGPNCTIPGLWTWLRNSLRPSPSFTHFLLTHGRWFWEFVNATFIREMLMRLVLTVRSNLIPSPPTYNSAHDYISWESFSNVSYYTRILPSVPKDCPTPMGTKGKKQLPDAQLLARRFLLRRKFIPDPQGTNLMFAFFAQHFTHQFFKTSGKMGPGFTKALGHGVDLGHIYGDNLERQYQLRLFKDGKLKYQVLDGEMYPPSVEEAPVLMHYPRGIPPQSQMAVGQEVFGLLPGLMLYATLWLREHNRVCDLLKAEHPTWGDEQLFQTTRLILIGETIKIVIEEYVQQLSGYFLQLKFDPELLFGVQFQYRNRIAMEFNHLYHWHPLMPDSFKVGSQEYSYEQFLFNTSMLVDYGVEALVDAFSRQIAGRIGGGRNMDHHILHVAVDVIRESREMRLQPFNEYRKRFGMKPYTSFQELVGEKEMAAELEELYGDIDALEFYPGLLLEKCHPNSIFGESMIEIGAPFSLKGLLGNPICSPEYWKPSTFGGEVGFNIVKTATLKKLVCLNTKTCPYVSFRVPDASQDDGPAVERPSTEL

For `O=CC1=Cc2cc(S(F)(F)(F)(F)F)cc(Br)c2OC1C(F)(F)F` (centres undefined), the IC50 in data set [1] and in data set [2] was > 10000 nM throughout.

In the case of `O=C(O)C1=Cc2cc(S(F)(F)(F)(F)F)ccc2OC1C(F)(F)F` (centres undefined), the AUC(0-inf) in [3] turned out to be 364 µg·h/mL; in data set [11], 414 µg·h/mL. The IC50 is 18 nM in [1] and > 10000 nM in [2]. Besides, the half-life is 12.5 h in data set [4] and 17.3 h in [12]. Further, the Tmax was found to be 1.98 min in [5] and 7.75 h in data set [22]. Further, the ED50 is 0.12 mg/kg with Rattus norvegicus [6]; 0.094 mg/kg in the data set with Rattus norvegicus [7]; 2.8 mg/kg in the data set on Rattus norvegicus [10]; 0.37 mg/kg with Rattus norvegicus [14]; 4 mg/kg in the data set with Rattus norvegicus [18]; 0.093 mg/kg with Rattus norvegicus [20]. For the same compound, the bioavailability in data set [8] was 100 to 114%. The Cmax stood at 31700 ng/mL in data set [9] and 15300 ng/mL in data set [19]. The Activity result with Rattus norvegicus [10] was “Dose-dependent effect”; in the data set with Rattus norvegicus [14] it was “Dose-dependent effect”; with Rattus norvegicus [18], “Dose-dependent effect”; in data set [21] it was “Not Active”. Besides, the inhibition in vivo at 10 mg/kg in the data set with Rattus norvegicus [13] was 69.6%; with Rattus norvegicus [15], 79.2%; in the data set with Rattus norvegicus [17] it was 66.9%. The fraction unbound at 5 h, 10 µM in [16] is 0.001.

Compound `CN(C)CCCN1c2ccccc2Sc2ccc(Cl)cc21.Cl` [CHLORPROMAZINE HYDROCHLORIDE] displayed a PPB in the data set on Plasma of 99.82%.

Consider `Cc1cc(S(F)(F)(F)(F)F)cc2c1OC(C(F)(F)F)C(C(=O)O)=C2` (centres undefined), for which the results for the 50% inhibitory concentration (IC50) in data set [1] and in data set [2] were 26 nM and > 10000 nM, respectively. Further, the fraction unbound at 5 h, 10 µM in data set [16] was 0.0005. Further, the Activity result in data set [21] is recorded as “Not Active”.

Take `O=C(O)C1=Cc2cc(S(F)(F)(F)(F)F)ccc2O[C@@H]1C(F)(F)F`: the IC50 in data set [1] was 10 nM; in data set [2], > 30000 nM. The fraction unbound at 5 h, 10 µM in data set [16] is 0.0004. Further, in [21], the Activity entry was “Not Active”.

Regarding `O=C(O)C1=Cc2cc(S(F)(F)(F)(F)F)cc(Br)c2O[C@H]1C(F)(F)F`, the IC50 was 340 nM in data set [1] and > 10000 nM in [2]. Besides, in data set [16], the fraction unbound at 5 h, 10 µM is 0.0005.

As for `O=CC1=Cc2cc(S(F)(F)(F)(F)F)ccc2OC1C(F)(F)F` (centres undefined), the IC50 in [1] and in [2] was > 10000 nM in each case.

Turning to `O=C(O)C1=Cc2cc(S(F)(F)(F)(F)F)cc(Cc3ccccc3)c2OC1C(F)(F)F` (centres undefined), the IC50 in data set [1] was > 100000 nM; in data set [2], > 10000 nM.

Take `O=C(O)C1=Cc2ccc(S(F)(F)(F)(F)F)cc2OC1C(F)(F)F` (centres undefined): the IC50 in [1] and in data set [2] was > 10000 nM throughout. Also, in data set [16], the fraction unbound at 5 h, 10 µM is 0.0006.

Turning to `CCCCc1cc(S(F)(F)(F)(F)F)cc2c1OC(C(F)(F)F)C(C(=O)O)=C2` (centres undefined), the IC50 was 190 nM in data set [1] and > 10000 nM in data set [2]. In addition, the fraction unbound at 5 h, 10 µM in [16] was 0.0008. The Activity entry in [21] is “Not Active”.

Regarding `Cc1ccc(-c2cc(C(F)(F)F)nn2-c2ccc(S(N)(=O)=O)cc2)cc1` [CELECOXIB], the ED50 with Rattus norvegicus [6] turned out to be 9.2 mg/kg; in the data set with Rattus norvegicus [7], 0.71 mg/kg; with Rattus norvegicus [10], 5 mg/kg; with Rattus norvegicus [14], 0.69 mg/kg; with Rattus norvegicus [18] it was 2.8 mg/kg; with Rattus norvegicus [20], 1.6 mg/kg.

For `O=C(O)C1=Cc2cc(S(F)(F)(F)(F)F)cc(Br)c2O[C@@H]1C(F)(F)F`, the IC50 in data set [1] was 8 nM; in [2] it was > 10000 nM. Also, the fraction unbound at 5 h, 10 µM in [16] was 0.0009.

As for `CCCc1cc(S(F)(F)(F)(F)F)cc2c1OC(C(F)(F)F)C(C(=O)O)=C2` (centres undefined), the IC50 in [1] was 46 nM; in [2], > 10000 nM. The Activity result in [21] is listed as “Not Active”.

With `CCc1cc(S(F)(F)(F)(F)F)cc2c1OC(C(F)(F)F)C(C(=O)O)=C2` (centres undefined), the IC50 in data set [1] is 60 nM; in data set [2], > 10000 nM. The Activity entry in data set [21] is recorded as “Not Active”.

For the compound `O=C(O)C1=Cc2cc(S(F)(F)(F)(F)F)ccc2O[C@H]1C(F)(F)F`, the IC50 in [1] was 302 nM; in data set [2], > 10000 nM.

In the case of `O=C(O)C1=Cc2cc(S(F)(F)(F)(F)F)cc(Br)c2OC1C(F)(F)F` (racemic), the IC50 in data set [1] is 56 nM; in data set [2], > 10000 nM.
